Rows were chosen to be rich in hits. Some 3.8% of all compounds tested hit in one or more screens of this group.
NPY1 pot ag = NPY-Y1 receptor potentiators or agonists, primary screen, cell-based; Neuropeptide Y receptor type 1 (Homo sapiens), P25929; NPY-Y1 expressing cells, potentiator/agonist activation; activation, % at 3.6 µM; 220,000 tested, 0.37% active; AID 1304, 2008; in the data active = activation above about 33%, passing the limit was not always enough;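 also: cells stimulated with NPY at EC10 then isoproterenol at EC100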
Target sequence (P25929 whole entry, looked up): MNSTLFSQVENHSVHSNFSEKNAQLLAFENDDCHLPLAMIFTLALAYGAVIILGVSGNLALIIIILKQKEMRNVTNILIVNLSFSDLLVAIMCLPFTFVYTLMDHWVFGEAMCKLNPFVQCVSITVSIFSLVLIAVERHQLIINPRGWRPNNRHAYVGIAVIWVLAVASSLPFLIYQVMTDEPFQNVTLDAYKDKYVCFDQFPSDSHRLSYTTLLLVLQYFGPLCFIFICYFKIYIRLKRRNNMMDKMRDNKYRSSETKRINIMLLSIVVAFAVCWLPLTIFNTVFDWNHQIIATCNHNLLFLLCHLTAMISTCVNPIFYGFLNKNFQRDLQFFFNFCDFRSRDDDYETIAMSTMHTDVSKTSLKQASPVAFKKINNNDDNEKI
NPY2 pot ag = NPY-Y2 potentiators or agonists, primary screen, cell-based; cells expressing NPY-Y2, potentiator/agonist read-out; activation, % at 3.6 µM; 220,000 tested, 0.45% active; AID 1359, 2008; in the data active = activation above about 27%;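 also: cells stimulated with NPY near EC25 plus isoproterenol at EC100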
Target sequence (P49146 whole entry, looked up): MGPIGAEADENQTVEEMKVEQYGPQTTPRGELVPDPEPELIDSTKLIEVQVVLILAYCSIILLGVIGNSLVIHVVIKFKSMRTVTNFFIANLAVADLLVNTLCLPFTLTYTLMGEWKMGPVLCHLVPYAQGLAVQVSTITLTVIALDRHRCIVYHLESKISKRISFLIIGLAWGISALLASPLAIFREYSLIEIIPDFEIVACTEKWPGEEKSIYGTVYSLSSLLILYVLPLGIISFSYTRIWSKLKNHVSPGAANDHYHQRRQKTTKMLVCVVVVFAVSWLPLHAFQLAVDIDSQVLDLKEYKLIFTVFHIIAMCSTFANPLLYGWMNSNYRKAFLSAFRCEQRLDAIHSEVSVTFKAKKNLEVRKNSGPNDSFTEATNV
RAM inhibit = inhibitors of the yeast RAM network, primary screen, dse1pr::URA3 reporter, 5-FOA selection; 190,000 tested, 1.8% active; S. cerevisiae dse1pr::URA3 reporter, 5-FOA growth OD615, 2 d; analog-sensitive cbk1-as2 kinase mutant strain; inhibition, % at 50 µM;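 active = inhibition above a set limit, 3 SD over mean compound inhibition, cut at about 8.4% in these data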;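 also: inhibition rescues growth on 5-FOA so higher OD means more RAM inhibition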
Insulin prom inh = inhibitors of insulin promoter-driven GFP, primary screen, imaging, TRM-6 cells, eGFP reporter, cell count; reporter expression induced with tamoxifen; inhibition, % at 2 µM; 130,000 tested, 0.9% active;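 active = inhibition above the mean plus 3 SD, with well images judged a real hit on visual review, cut at about 60% in these data, passing the limit was not always enough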
NPY Y1 blocker = NPY-Y1 receptor antagonists, primary screen, cell-based. HEK293-CNG Y1 cells, membrane potential fluorescence; NPY at EC95, then isoproterenol. inhibition, % at 3.6 µM. 200,000 tested, 1% active;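 active = inhibition above the campaign mean inhibition of all tested compounds plus 3 SD, cut at about 20% in these data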
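Assay system: HEK293 Y1/CNG channel cell line; Doses: single compound dose of 3.6 µM, 0.4% DMSO; Timing: dye 3 h, compound 60 min room temperature, stimulation 45 min; Technique: Membrane-potential fluorescent dye readout; Measure: % inhibition of NPY effect.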
NPY-Y2 antag = NPY-Y2 receptor antagonists, primary screen, cell-based | Neuropeptide Y receptor type 2 (Homo sapiens), P49146 | NPY-Y2 expressing cells, antagonist mode | inhibition, % at 2.7 µM | 140,000 tested, 0.99% active | AID 793, 2007; in the data active = inhibition above about 17%
Of the large screens only hits and unclear results are named; the others gave an inactive call.

O=C(Nc1ccc(F)cc1F)NC1CC(=O)N(Cc2ccccc2)C1 (centres undefined)	none
CCN1C(=O)/C(=C/N2CCc3ccccc3C2)SC1=S	none (no result: RAM inhibit, Insulin prom inh, NPY Y1 blocker, NPY-Y2 antag)
COc1ccccc1NC(=S)N(Cc1ccco1)Cc1cc2cc(C)c(C)cc2[nH]c1=O	RAM inhibit 9.5
CCOc1ccccc1OCCN1CCC(Cc2ccccc2)CC1	NPY Y1 blocker 26, NPY-Y2 antag 17
CCOC(=O)c1c(NC(=O)c2ccccc2C)sc2c1CC(C)(C)OC2	RAM inhibit 8.8 (no result: Insulin prom inh)
Cc1nc2c3ccccc3nc(SCC(=O)N3CC(C)CC(C)C3)n2n1 (centres undefined)	none
CC(C)n1c(C(=O)OCC(=O)NCc2ccc3c(c2)OCO3)cc2occc21	none (no result: Insulin prom inh)
Cc1ccc(C)c(OCc2ccc(C(=O)N3N=C(C(F)F)CC3(O)C(F)F)o2)c1 (centres undefined)	none
O=C(/C=C/c1ccc(Br)o1)NCc1ccccc1	none (no result: NPY-Y2 antag)
CC(C)CN1CCN(Cc2cc(F)ccc2-n2cccn2)CC1CCO (centres undefined)	NPY Y1 blocker 22 (no result: Insulin prom inh, NPY-Y2 antag)
COc1ccc(N2CCN(C(=O)CSc3nnc(-c4cc5ccccc5cc4O)n3C)CC2)cc1	NPY1 pot ag 85.6, NPY2 pot ag 92.5
CCOC(=O)C1=NN(c2cccc(C)c2)C2(S1)SC(C(C)=O)=C(C)N2c1ccccc1 (centres undefined)	NPY Y1 blocker 29, NPY-Y2 antag 32
CC(=O)c1ccc(-c2ccc(C(=O)N3CCCc4ccccc43)o2)cc1	RAM inhibit 9.4 (no result: NPY-Y2 antag)
CCC(C)(C)n1nnnc1C(c1cc(OC)ccc1OC)N1CCN(Cc2ccccc2)CC1 (centres undefined)	NPY Y1 blocker 20 (no result: NPY-Y2 antag)
C=CCOc1c(Br)cc(CNc2ccc(NC(=O)CCC)cc2)cc1OCC	none
COc1cc2cc(CN(Cc3cccs3)C(=S)Nc3cccc(C)c3)c(=O)[nH]c2cc1OC	RAM inhibit 8.9
O=C(O)c1nnn(-c2cc(C(F)(F)F)cc(C(F)(F)F)c2)c1-c1ccccc1	none (no result: RAM inhibit, Insulin prom inh, NPY Y1 blocker, NPY-Y2 antag)
O=C(CSc1ncnc2[nH]ncc12)Nc1cccc(Oc2ccccc2)c1	none (no result: Insulin prom inh, NPY-Y2 antag)
O=S(=O)(c1ccccc1)N(CC(O)Cn1c2ccccc2c2ccccc21)c1ccccc1 (centres undefined)	none (no result: Insulin prom inh)
Cc1ccc(C(=O)N/C(=C\c2ccc(Br)cc2)c2nc(=S)[nH][nH]2)cc1	NPY1 pot ag 47
Clc1cccc(Cl)c1CO/N=C/c1c(-c2ccccc2)nc2n1CCS2	none
Cc1ccc(C)c(NC(=O)c2cc(-c3cccnc3)nc3ccccc23)c1	none (no result: Insulin prom inh, NPY-Y2 antag)
COc1ccc(NC(=O)C2CC(c3ccc(OC)c(OC)c3)=NO2)cc1OC (centres undefined)	none (no result: Insulin prom inh)
C/C(=N\NC(=O)Cn1nc(C)c(Br)c1C)c1cccs1	none
COc1ccc(Cn2c(SCc3ccccc3C)nc3cc(OC)c(OC)cc3c2=N)cc1	NPY Y1 blocker 48, NPY-Y2 antag 44 (no result: Insulin prom inh)
O=C1Nc2ccccc2N(O)N1c1cc(-c2ccccc2)[nH]n1	Insulin prom inh 85 (no result: NPY-Y2 antag)
Cc1ccc(NC(=O)COC(=O)CN2C(=O)COc3ccccc32)cc1	none
Cc1ccccc1Nc1c(-c2ccc(N3CCOCC3)cc2)nc2ncccn12	NPY1 pot ag 56, NPY2 pot ag 43 (no result: NPY-Y2 antag)
COc1ccccc1NC(=O)NC1(C(=O)N2CCCCCC2)CCCCC1	none
COc1ccc(CC(NC(C)=O)C(=O)N2CCN(C(=O)Nc3cccc(F)c3)CC2)cc1OC (centres undefined)	none (no result: Insulin prom inh, NPY-Y2 antag)
Cc1ccc(S(=O)(=O)N2CCC(=O)N(C(COC(=O)Nc3ccccc3)Cc3ccccc3)CC2)cc1 (centres undefined)	none
CC1CC(C)CN(C(=O)Cn2c(=O)n(CCCCC(=O)NCc3ccco3)c(=O)c3ccccc32)C1 (centres undefined)	RAM inhibit 11 (no result: Insulin prom inh)
O=C(CC1C(=O)NCCN1Cc1c(F)cccc1Cl)NCCCn1cccn1 (centres undefined)	none (no result: RAM inhibit, Insulin prom inh, NPY Y1 blocker, NPY-Y2 antag)
Cc1c(Cl)cccc1NC(=S)N/N=C/c1ccccc1Cl	none (no result: RAM inhibit, Insulin prom inh, NPY Y1 blocker, NPY-Y2 antag)
O=C(Nn1c(-c2ccc(Br)cc2)nc2ccccc2c1=O)c1cccnc1	Insulin prom inh 78 (no result: NPY-Y2 antag)
Cc1ccc(S(=O)(=O)N2CCCCC2)cc1NC(=O)Cn1c(=O)cnc2ccccc21	none (no result: Insulin prom inh, NPY-Y2 antag)
COc1ccc(/C=N/NC(=O)C(Cc2c[nH]c3ccccc23)NC(=O)OCC(C)C)cc1[N+](=O)[O-] (centres undefined)	NPY Y1 blocker 35, NPY-Y2 antag 33
CC1(C)Cc2c(C#N)c(N3CCOCC3)nc(Cc3ccccc3)c2CO1	RAM inhibit 11 (no result: Insulin prom inh)
Cc1ccc(C)c(-c2csc(N/N=C/c3ccco3)n2)c1	none (no result: NPY-Y2 antag)
CCOC(=O)c1cc(CC)sc1NC(=O)C(c1ccccc1)c1ccccc1	RAM inhibit 9.3
Clc1cccc(NCc2nnc(SCc3ccc(Cl)cc3Cl)o2)c1	RAM inhibit 8.4
CCCCCC(=O)NC(=S)Nc1ccc(N2CCCCC2)c(Cl)c1	RAM inhibit 9.6 (no result: Insulin prom inh)
COC(=O)[C@H](C)[C@@H]1C[C@@]1(C)[C@@H](NC(=O)OCc1ccccc1)c1ccccc1	RAM inhibit 8.6
Cc1ccc(-c2csc(NC(=O)CSc3nc4ccccc4[nH]3)n2)cc1	RAM inhibit 9.8
COc1ccc(S(=O)(=O)Nc2ccccc2C(=O)NCc2ccco2)cc1Br	none
Cc1ccc(CN(C(=O)Cc2cccs2)C(C(=O)NC2CCCC2)c2ccncc2)cc1 (centres undefined)	none
CSCCC(NS(=O)(=O)c1ccc2c(c1)oc(=O)n2C)C(=O)NCc1cccs1 (centres undefined)	none (no result: RAM inhibit, Insulin prom inh, NPY Y1 blocker, NPY-Y2 antag)
O=C(CC1CCCCC1)c1c(O)c2ccccc2oc1=O	RAM inhibit 9.6
O=C(CSc1nnc(-c2ccccn2)n1Cc1ccco1)c1ccccc1	none
COc1ccccc1-n1c(=S)[nH]c2c(sc(=S)n2-c2ccccc2C)c1=O	none (no result: NPY-Y2 antag)
CC1(C)CC[C@]2(C(=O)O)CC[C@]3(C)C(=CCC4[C@@]5(C)CC[C@H](O)C(C)(C)C5CC[C@]43C)C2C1 (some centres undefined)	none
CC(C)(C)C(=O)N=C1SC2CS(=O)(=O)CC2N1c1ccc2c(c1)OCO2 (centres undefined)	none
COc1ccc(CCNC(=O)CSc2nc(O)cc(=O)[nH]2)cc1OC	none (no result: RAM inhibit, Insulin prom inh, NPY Y1 blocker, NPY-Y2 antag)
Cc1cccn2c(/C=N/OCc3cccc(F)c3)c(-c3ccc(Cl)cc3)nc12	RAM inhibit 9.3
CCCC/C(C)=N/NC(=O)c1cn(-c2ccccc2)nc1-c1ccccc1	none (no result: Insulin prom inh)
COc1ccc(/C(O)=C/C(=O)C(=O)NNC(=O)C(O)(c2ccccc2)c2ccccc2)cc1	NPY1 pot ag 111, NPY2 pot ag 103
CCCCSc1ncc(C(=O)OCC)c(N)n1	Insulin prom inh 80
O=C(Nn1c(-c2ccncc2)nc2ccccc2c1=O)c1ccc(Br)cc1	none (no result: NPY-Y2 antag)
COc1ccc(NC(=O)CCCC2CCCCC2)cc1S(=O)(=O)N1CCCCC1	NPY Y1 blocker 29, NPY-Y2 antag 18
N#Cc1ccccc1Oc1ccccc1C=O	none (no result: Insulin prom inh, NPY-Y2 antag)

Source: PubChem
